S1P4 agonist: agonists of human S1P4 receptor; O95977; S1P4-expressing cell line, agonist reporter assay; activation, % at 4.98 µM; 220,000 compounds, 0.35% hits; AID 1509; in the data active means activation above about 11%;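 further: 0% = DMSO vehicle and 100% = reference agonist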
S1P4 antagonist: blocks the human S1P4 receptor; O95977; S1P4-expressing cells, antagonist mode, reporter read-out; inhibition, % at 4.98 µM; 220,000 compounds, 0.26% hits; AID 1510; in the data active means inhibition above about 29%;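 further: 0% = wells stimulated with agonist and 100% = vehicle wells without agonist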
S1P3 antagonist: antagonists of human S1P3 receptor; Q99500; CHO S1P3 NFAT-BLA reporter, FRET fluorescence, antagonist mode; inhibition, % at 4.98 µM; 170,000 compounds, 0.27% hits; AID 485;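 active means inhibition above the plate cutoff, the mean inhibition of test wells on that plate plus 3 SD, cut at about 28% in these data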;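 further: cells challenged with S1P at its EC80 of 0.8 µM; blue over green emission ratio from cleaved BLA substrate after 4 h stimulation; 0% = S1P-stimulated wells and 100% = unstimulated DMSO-only wells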
Target sequence (Q99500 whole entry, looked up): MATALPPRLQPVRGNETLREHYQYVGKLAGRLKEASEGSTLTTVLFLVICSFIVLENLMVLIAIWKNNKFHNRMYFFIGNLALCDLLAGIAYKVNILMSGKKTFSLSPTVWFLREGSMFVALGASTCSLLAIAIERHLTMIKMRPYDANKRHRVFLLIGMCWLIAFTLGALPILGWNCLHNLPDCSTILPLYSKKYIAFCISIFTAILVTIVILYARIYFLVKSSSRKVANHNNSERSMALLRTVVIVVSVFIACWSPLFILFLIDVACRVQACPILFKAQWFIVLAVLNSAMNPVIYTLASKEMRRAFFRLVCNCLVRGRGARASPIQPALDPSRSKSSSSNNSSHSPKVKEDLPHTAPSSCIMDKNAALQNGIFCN
L major viab: inhibitors of Leishmania major promastigote growth | Leishmania major promastigotes, resazurin fluorescence viability | inhibition, % at 10 µM | 200,000 compounds, 9% hits; in the data active means inhibition above about 50%;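 further: promastigotes grown with compound for 44 hours at 28 °C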
Mdm2 ligase inh: inhibitors of human Mdm2 E3 ubiquitin ligase; cell-based MDM2 ubiquitination luciferase reporter, 2 h; 0 = plate control, 100 = twice control, blank-subtracted; 210,000 compounds, 0.11% hits; signal enhancement, % at 5 µM; Q00987;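 active means signal enhancement of 30% or more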;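 further: luminescence tracks abundance of the self-degrading MDM2-luciferase fusion protein; higher signal means inhibition of MDM2 E3 ligase activity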
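system = mammalian cells stably expressing self-ubiquitinating, self-degrading MDM2 E3–luciferase fusion | quantity = 2000 cells per well seeded | incubation = 4 h cell settling then 2 h compound exposure, 37 °C | signal = SteadyLite luminescence, 15 min reagent step | benchmarks = plate control and blank wells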
Starred values were filed as active, the others as inactive; x = not tested or not shown. This excerpt belongs to a sample that is enriched for hits.

SMILES	S1P4 agonist	S1P4 antagonist	S1P3 antagonist	L major viab	Mdm2 ligase inh
Cc1cccc(/C=N/Nc2cc(N3CCOCC3)nc(N3CCOCC3)n2)c1	-1	6	1	87*	-7
C=CCc1cccc(/C=N/NC(=O)CCC(=O)Nc2ccc(C)cc2)c1O	-1	-1	-7	-2	6
Cc1ccc(NC(=O)C2CC(=O)N/C(=N/N=C/c3ccco3)S2)cc1C (configuration not stated)	1	-10	3	-3	-16
c1ccc(COCCN2CCN(CCOCc3ccccc3)CC2)cc1	-1	-4	x	95*	-12
COC(=O)c1ccc(C)c(NC(=O)CN(c2ccccc2)S(=O)(=O)N(C)C)c1	-2	5	-13	3	-90
O=C(CSc1ccccc1)Nc1ccc(N2CCN(c3ccccc3)CC2)c(F)c1	1	-1	x	-4	-20
Clc1ccc(-c2cc(-c3nnc4n3CCCCC4)c3ccccc3n2)cc1	1	-10	19	-3	-2
CCOc1ccc(CC(=O)NCc2cn3c(C)csc3n2)cc1	-2	-7	-5	0	-4
Nc1ccc(N(CCO)CCO)cc1	3	-5	-6	-5	-2
Cc1cc(C(=O)N/N=C/c2cc(Br)ccc2OC(=O)c2ccc(Br)cc2)n[nH]1	2	-9	-9	98*	-13
O=C(c1cccc2nc3ccccc3nc12)N1CCOCC1	-1	14	-1	x	-8
COc1ccc(C(=O)COc2cccc(NC(=O)c3ccco3)c2)cc1	2	-12	x	59*	2
COc1cc(OC)c(S(=O)(=O)Nc2ccc(C)cn2)cc1NC(C)=O	3	-11	-4	-1	-6
O=[N+]([O-])c1ccccc1S(=O)(=O)N1CCN(CC2CC=CCC2)CC1 (configuration not stated)	0	-8	10	-4	4
C=CCNC(=O)/C(C#N)=C/c1c(C)nn(-c2ccc(Cl)cc2)c1Cl	-1	11	-20	89*	-4
O=C(CCn1c(=S)oc2ccccc21)NC1CCCCCCC1	0	-2	4	x	-7
Cc1ccc(NC(=O)c2ccccc2)s1	-2	-17	-13	69*	-32
Cc1ccc2c(c1)Oc1ccc(NC(=O)CCl)cc1C(=O)N2	-1	2	-24	98*	-5
CCOC(=O)Cn1c(=O)oc2cc(S(=O)(=O)N3CCCc4ccccc43)ccc21	-4	-13	0	81*	-11
CN1CCN(CCC(=O)Nc2ccc(OCc3ccccc3)cc2)CC1	-1	4	20	82*	-17
COc1ccc(NC(=O)CCN2CCN(S(=O)(=O)c3ccc(C(C)C)cc3)CC2)cc1	-1	-5	x	3	2
CCOC(=O)C1CCN(Cc2ccc(O)c3ncccc23)CC1	0	-5	-13	95*	1
CC[n+]1c(/C=C/Nc2ccccc2)oc2ccccc21	-2	6	x	96*	-1
CCOC(=O)C1CCCN(C(=O)COc2ccc(N(C)S(=O)(=O)c3ccc(F)cc3)cc2)C1 (configuration not stated)	2	-1	-14	2	9
CN(C(=O)/C=C/c1ccc([N+](=O)[O-])s1)c1ccccc1	-1	-2	-5	98*	-7
SMILES	S1P4 agonist	S1P4 antagonist	S1P3 antagonist	L major viab	Mdm2 ligase inh
O=C(c1ccccc1)c1ccc(OCC(O)CN2CCN(Cc3ccccc3)CC2)cc1 (configuration not stated)	0	8	x	96*	-5
Cc1nc2c(-c3ccccc3)c[nH]n2c(=O)c1Cc1ccccc1	0	-5	2	59*	-3
CSc1nc(N(C)C)nc(N(C)C#N)n1	1	-13	11	-2	-21
Cc1ccc(Sc2ccc(NC(=O)CCl)cc2)c(C)c1	0	3	-3	97*	1
O=C(NC(Cc1c[nH]c2ccccc12)C(=O)Nc1ccc(F)c([N+](=O)[O-])c1)c1cccs1 (configuration not stated)	0	0	-9	65*	-6
CC(=O)Nc1ccc(C(=O)OCc2ccc(Cl)c(Cl)c2)cc1	1	-9	-11	62*	6
